The values below come from PubChem BioAssay AID651628 (The Scripps Research Institute Molecular Screening Center, 2012).

The source made the active and inactive calls.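 Rule for the calls: active = at least one off-target enzyme showing weaker fluorescent probe labeling in any proteome panel; inactive = no off-target enzyme affected in any panel.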

The experiment relates to Membrane Proteome. Description: proteome-wide probe labelling blockade by competitive ABPP – cell lysate, gel-based fluorescence, soluble and membrane fractions, selectivity assay for PAD4 inhibitor project, late-stage follow-up (AID 651628). The note with it: MCF7 proteome, CA-Rh gel-based ABPP, anti-target count, at 10 µM, hits give high values. The essentials:
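Test system: MCF7 cell proteome, soluble or membrane fraction / Amount: proteome protein concentration of 1 mg/ml / Schedule: compound 1 h, probe 1 h, 25 °C / Buffer or medium: DPBS / Detection: SDS-PAGE separation with in-gel fluorescence scanning of labelled bands / Also added: Chloroacetamide-rhodamine (CA-Rh) labelling probe, 10 µM / Doses: compound at 10 or 50 µM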
Turning to `O=C1C(O)=C(O)C(=O)c2ncccc21`, the number of anti-targets is 2 (active).

In the case of `COC1=C(N)C(=O)c2nc(-c3nc(C(=O)O)c(C)c(-c4ccc(OC)c(OC)c4O)c3N)ccc2C1=O`, the number of anti-targets is 0 (inactive).

As to `O=C1C=C(Br)C(=O)c2ncccc21`, the number of anti-targets is > 5 (active).

For `NC1=CC(=O)c2cccnc2C1=O`, the number of anti-targets was 0 (inactive).

Consider `COC1=C(N)C(=O)c2ncccc2C1=O`, for which the number of anti-targets is 0 (inactive).

With `NC1=CC(=O)c2ccc(-c3cccc(C(=O)O)n3)nc2C1=O`, the number of anti-targets is 0 (inactive).

Consider `COC1=C(Br)C(=O)c2nc(-c3ccccn3)ccc2C1=O`, for which the number of anti-targets is > 5 (active).

`COC1=C(I)C(=O)c2nc(C#N)ccc2C1=O`: the number of anti-targets is > 5 (active).

`NC1=CC(=O)c2ccc(-c3ccccn3)nc2C1=O`: the number of anti-targets was 0 (inactive).

With `COC1=CC(=O)c2nc(C#N)ccc2C1=O`, the number of anti-targets was > 5 (active).

For `COC1=C(Br)C(=O)c2ncccc2C1=O`, the number of anti-targets was > 5 (active).

Take `COC(=O)c1cccc(-c2ccc3c(n2)C(=O)C(N)=CC3=O)n1`: the number of anti-targets is 0 (inactive).

Regarding `COC(=O)c1nc(C(=O)OC)c(NC(C)=O)c(-c2ccccc2Br)c1C`, the number of anti-targets was 0 (inactive).

Consider `COC(=O)c1cccc(-c2ccc3c(n2)C(=O)C(Br)=CC3=O)n1`, for which the number of anti-targets was 0 (inactive).
